Calls of active or inactive are those of the source. The rule behind the calls is not given here. Square brackets hold non-standard residues; d marks the D form. Peptide text beside a SMILES is read from it. Abu = CC[C@H](N)C(=O)O
Tests used:
[1] = system: HUVEC; assay: Antiangiogenic activity in human HUVEC cells assessed as inhibition of cell proliferation at 100 uM after 72 hrs by WST-1-based colorimetric assay; type: functional
In short: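 HUVEC (passages 2–7) plated at 2000 cells/well, peptide 100 μM added in fully supplemented medium to adherent cells for 72 hours; WST-1 then applied in serum-free medium for four hours and absorbance read at 450 nm. Two biological replicates, each mean of three technical replicates; percent inhibition relative to vehicle control.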

[2] = system: HUVEC; assay: Antiangiogenic activity in human HUVEC cells assessed as inhibition of cell adhesion at 100 uM upto 3 hrs by migration assay; type: functional
In short: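 HUVEC (passages 2–7, EGM-2, 37°C, 5% CO2) seeded at 25,000 cells/well in single-compartment impedance E-plates with or without peptide at 100 μM; adhesion tracked as change in cell index amplitude over 3 hours. Two biological replicates, each the mean of three same-plate technical replicates; expressed as percent inhibition relative to vehicle control.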

[3] = system: HUVEC; assay: Antiangiogenic activity in human HUVEC cells assessed as inhibition of cell migration at 50 uM; type: functional
In short: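 Real-time impedance migration: upper chamber coated with fibronectin (20μg/ml), 45,000 HUVEC/well (passages 2–7) added with or without peptide at 50 μM; fully supplemented medium below as chemoattractant; migration read as cell index from sensors under porous membrane. Duplicate experiments, each averaging three same-plate replicates; percent inhibition versus vehicle control.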

[4] = system: HUVEC; assay: Antiangiogenic activity in human HUVEC cells assessed as inhibition of tube structure formation at 100 uM relative to control; type: functional, cell-based
In short: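 Wells coated with reduced growth factor basement membrane matrix, gelled 30 minutes at 37 °C; HUVEC seeded on gel at 15,000 cells/well with or without peptide (100 μM), control receiving equal DMSO vehicle. Incubated overnight at 37 °C, 5% CO2; tube structures imaged by camera on inverted microscope.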

Row | Molecule | inhibition at 100 µM [1] [%] | inhibition at 100 µM [2] [%] | inhibition at 50 µM [3] [%] | inhibition [4]
1 | CC[C@H](NC(=O)[C@H](Cc1ccccc1)NC(=O)[C@H](CCSC)NC(=O)[C@H](Cc1ccccc1)NC(=O)[C@@H]1CCCN1C(=O)[C@H](CCSC)NC(=O)[C@@H](NC(=O)[C@@H](N)CO)[C@@H](C)O)C(=O)N[C@@H](CC(N)=O)C(=O)N[C@H](C(=O)N[C@@H](CC(N)=O)C(=O)N[C@@H](CC(N)=O)C(=O)N[C@H](C(=O)N[C@@H](CC)C(=O)N[C@@H](CC(N)=O)C(=O)N[C@@H](Cc1ccccc1)C(=O)O)C(C)C)[C@@H](C)CC (H-STMPFMF[Abu]NINNV[Abu]NF-OH) | 13.8 | 6.82 | -24.5 | –
2 | CC[C@H](NC(=O)[C@H](Cc1ccccc1)NC(=O)[C@H](CCSC)NC(=O)[C@H](C)NC(=O)[C@@H]1CCCN1C(=O)[C@H](CCSC)NC(=O)[C@@H](NC(=O)[C@H](CO)NC(=O)[C@H](Cc1ccccc1)NC(=O)[C@H](CCCNC(=N)N)NC(=O)[C@H](CCCNC(=N)N)NC(=O)[C@@H](N)CC(C)C)[C@@H](C)O)C(=O)N[C@@H](CC(N)=O)C(=O)N[C@H](C(=O)N[C@@H](CC(N)=O)C(=O)N[C@@H](CC(N)=O)C(=O)N[C@H](C(=O)N[C@@H](CC)C(=O)N[C@@H](CC(N)=O)C(=O)N[C@@H](Cc1ccccc1)C(=O)O)C(C)C)[C@@H](C)CC (H-LRRFSTMPAMF[Abu]NINNV[Abu]NF-OH) | 65.4 | 95.6 | 99.8 | –
3 | CC[C@H](NC(=O)[C@@H](NC(=O)[C@H](CC(N)=O)NC(=O)[C@H](CC(N)=O)NC(=O)[C@@H](NC(=O)[C@@H](N)CC(N)=O)[C@@H](C)CC)C(C)C)C(=O)N[C@@H](CC(N)=O)C(=O)N[C@@H](Cc1ccccc1)C(=O)O (H-NINNV[Abu]NF-OH) | 24.2 | 70.8 | 31.6 | –
4 | CC[C@H](NC(=O)[C@H](C)NC(=O)[C@H](CCSC)NC(=O)[C@H](Cc1ccccc1)NC(=O)[C@@H]1CCCN1C(=O)[C@H](CCSC)NC(=O)[C@@H](NC(=O)[C@H](CO)NC(=O)[C@H](Cc1ccccc1)NC(=O)[C@H](CCCNC(=N)N)NC(=O)[C@H](CCCNC(=N)N)NC(=O)[C@@H](N)CC(C)C)[C@@H](C)O)C(=O)N[C@@H](CC(N)=O)C(=O)N[C@H](C(=O)N[C@@H](CC(N)=O)C(=O)N[C@@H](CC(N)=O)C(=O)N[C@H](C(=O)N[C@@H](CC)C(=O)N[C@@H](CC(N)=O)C(=O)N[C@@H](Cc1ccccc1)C(=O)O)C(C)C)[C@@H](C)CC (H-LRRFSTMPFMA[Abu]NINNV[Abu]NF-OH) | 65.1 | 99.3 | 99.6 | –
5 | H-LRRFSTMPFMFVNINNVVNF-OH | 62.2 | 95.1 | 98.8 | Active
6 | H-LRRFSTMPFMF-OH | 2.97 | -2.6 | -14.2 | –
7 | CC[C@H](NC(=O)[C@@H](N)Cc1ccccc1)C(=O)N[C@@H](CC(N)=O)C(=O)N[C@H](C(=O)N[C@@H](CC(N)=O)C(=O)O)[C@@H](C)CC (H-F[Abu]NIN-OH) | 8.17 | 3.45 | -23.7 | –
8 | CC[C@H](C)[C@H](NC(=O)[C@H](CC(N)=O)NC(=O)[C@@H](NC(=O)[C@H](Cc1ccccc1)NC(=O)[C@H](C)NC(=O)[C@H](Cc1ccccc1)NC(=O)[C@@H]1CCCN1C(=O)[C@H](CCSC)NC(=O)[C@@H](NC(=O)[C@H](CO)NC(=O)[C@H](Cc1ccccc1)NC(=O)[C@H](CCCNC(=N)N)NC(=O)[C@H](CCCNC(=N)N)NC(=O)[C@@H](N)CC(C)C)[C@@H](C)O)[C@@H](C)CC)C(=O)N[C@@H](CC(N)=O)C(=O)N[C@@H](CC(N)=O)C(=O)N[C@H](C(=O)N[C@H](C(=O)N[C@@H](CC(N)=O)C(=O)N[C@@H](Cc1ccccc1)C(=O)O)[C@@H](C)CC)C(C)C | 46.6 | 94.8 | 69.3 | Active
9 | H-LNRFSTMPF-OH | 6.35 | 0.32 | -16.1 | –
10 | H-LRRFSTMPFMFSNINNVSNF-OH | 50.5 | 98 | 92.6 | –
11 | H-LRRFSTMPFMFININNVINF-OH | 73.2 | 98.6 | 92.9 | –
12 | CC[C@H](NC(=O)[C@H](Cc1ccccc1)NC(=O)[C@H](C)NC(=O)[C@H](Cc1ccccc1)NC(=O)[C@@H]1CCCN1C(=O)[C@H](CCSC)NC(=O)[C@@H](NC(=O)[C@H](CO)NC(=O)[C@H](Cc1ccccc1)NC(=O)[C@H](CCCNC(=N)N)NC(=O)[C@H](CCCNC(=N)N)NC(=O)[C@@H](N)CC(C)C)[C@@H](C)O)C(=O)N[C@@H](CC(N)=O)C(=O)N[C@H](C(=O)N[C@@H](CC(N)=O)C(=O)N[C@@H](CC(N)=O)C(=O)N[C@H](C(=O)N[C@@H](CC)C(=O)N[C@@H](CC(N)=O)C(=O)N[C@@H](Cc1ccccc1)C(=O)O)C(C)C)[C@@H](C)CC (H-LRRFSTMPFAF[Abu]NINNV[Abu]NF-OH) | 63.6 | 98.3 | 99.6 | –
13 | H-LRRFSTMPFMFANINNVANF-OH | 48.6 | 98.2 | 99.6 | –
14 | CC[C@H](C)[C@H](NC(=O)[C@H](CC(N)=O)NC(=O)[C@H](CS)NC(=O)[C@H](Cc1ccccc1)NC(=O)[C@H](CCSC)NC(=O)[C@H](Cc1ccccc1)NC(=O)[C@@H]1CCCN1C(=O)[C@H](CCSC)NC(=O)[C@@H](NC(=O)[C@H](CO)NC(=O)[C@H](Cc1ccccc1)NC(=O)[C@H](CCCNC(=N)N)NC(=O)[C@H](CCCNC(=N)N)NC(=O)[C@@H](N)CC(C)C)[C@@H](C)O)C(=O)N[C@@H](CC(N)=O)C(=O)N[C@@H](CC(N)=O)C(=O)N[C@H](C(=O)N[C@@H](CS)C(=O)N[C@@H](CC(N)=O)C(=O)N[C@@H](Cc1ccccc1)C(=O)O)C(C)C (H-LRRFSTMPFMFCNINNVCNF-OH) | 67.5 | 96.2 | 91 | –
15 | H-LRRFSTMPFMFGNINNVGNF-OH | 25.7 | 97.8 | 87.9 | –
16 | CC[C@H](NC(=O)[C@H](Cc1ccccc1)NC(=O)[C@H](CCSC)NC(=O)[C@H](Cc1ccccc1)NC(=O)[C@@H]1CCCN1C(=O)[C@H](CCSC)NC(=O)[C@@H](NC(=O)[C@H](CO)NC(=O)[C@H](Cc1ccccc1)NC(=O)[C@H](CCCNC(=N)N)NC(=O)[C@H](CCCNC(=N)N)NC(=O)[C@@H](N)CC(C)C)[C@@H](C)O)C(=O)N[C@@H](CC(N)=O)C(=O)N[C@H](C(=O)N[C@@H](CC(N)=O)C(=O)N[C@@H](CC(N)=O)C(=O)N[C@H](C(=O)N[C@@H](CC)C(=O)N[C@@H](CC(N)=O)C(=O)N[C@@H](Cc1ccccc1)C(=O)O)C(C)C)[C@@H](C)CC (H-LRRFSTMPFMF[Abu]NINNV[Abu]NF-OH) | 69.7 | 98.5 | 97 | –
17 | H-LRRFSTMPFMFTNINNVTNF-OH | 59.1 | 98.7 | 96.1 | –
18 | CC[C@H](NC(=O)[C@@H](NC(=O)[C@H](CC(N)=O)NC(=O)[C@H](CC(N)=O)NC(=O)[C@@H](NC(=O)[C@H](CC(N)=O)NC(=O)[C@H](CC)NC(=O)[C@@H](N)Cc1ccccc1)[C@@H](C)CC)C(C)C)C(=O)N[C@@H](CC(N)=O)C(=O)O (H-F[Abu]NINNV[Abu]N-OH) | 20.6 | 77.5 | 40.4 | –
19 | CC[C@H](NC(=O)[C@H](Cc1ccccc1)NC(=O)[C@H](CCSC)NC(=O)[C@@H](N)Cc1ccccc1)C(=O)N[C@@H](CC(N)=O)C(=O)N[C@H](C(=O)N[C@@H](CC(N)=O)C(=O)N[C@@H](CC(N)=O)C(=O)N[C@H](C(=O)N[C@@H](CC)C(=O)N[C@@H](CC(N)=O)C(=O)N[C@@H](Cc1ccccc1)C(=O)O)C(C)C)[C@@H](C)CC (H-FMF[Abu]NINNV[Abu]NF-OH) | 28.3 | 66.2 | -16.6 | –
20 | H-LRRFSTMP-OH | 7.02 | -0.14 | -20.1 | Active
